Test results: ChEMBL document CHEMBL1629649, “Multiple regulatory pathways associated with high-level ciprofloxacin and multidrug resistance in Salmonella enterica serovar enteritidis: involvement of RamA and other global regulators” (2009)
Values after ≈ are worked out from the molar mass of the structure shown. Residues, ends and D or L forms follow the SMILES beside them. *: point of attachment. βNA = c1ccc2cc(N*)ccc2c1

What was measured:
[1] = test system: Salmonella enterica subsp. enterica serovar Enteritidis; assay: Inhibition of AcrAB-TolC efflux pump in Salmonella enterica serovar enteritidis isolate 5408-cip assessed as fold increase in tetracycline MIC relative to control
[2] = test system: Salmonella enterica subsp. enterica serovar Enteritidis; assay: Inhibition of AcrAB-TolC efflux pump in Salmonella enterica serovar enteritidis isolate 54 assessed as fold increase in ciprofloxacin MIC relative to control
[3] = test system: Salmonella enterica subsp. enterica serovar Enteritidis; assay: Inhibition of AcrAB-TolC efflux pump in Salmonella enterica serovar enteritidis isolate NCTC 13349 assessed as fold increase in nalidixic acid MIC relative to control
[4] = test system: Salmonella enterica subsp. enterica serovar Enteritidis; assay: Inhibition of AcrAB-TolC efflux pump in Salmonella enterica serovar enteritidis isolate 104-cip assessed as fold increase in chloramphenicol MIC relative to control
[5] = test system: Salmonella enterica subsp. enterica serovar Enteritidis; assay: Inhibition of AcrAB-TolC efflux pump in Salmonella enterica serovar enteritidis isolate 4931 assessed as fold increase in nalidixic acid MIC relative to control
[6] = test system: Salmonella enterica subsp. enterica serovar Enteritidis; assay: Inhibition of AcrAB-TolC efflux pump in Salmonella enterica serovar enteritidis isolate 104-cip assessed as fold increase in tetracycline MIC relative to control
[7] = test system: Salmonella enterica subsp. enterica serovar Enteritidis; assay: Inhibition of AcrAB-TolC efflux pump in Salmonella enterica serovar enteritidis isolate 58 assessed as fold increase in nalidixic acid MIC relative to controlphenylalanine-arginine-beta-naphthylamide
[8] = test system: Salmonella enterica subsp. enterica serovar Enteritidis; assay: Inhibition of AcrAB-TolC efflux pump in ciprofloxacin-resistant Salmonella enterica serovar enteritidis isolate CUH48 assessed as fold increase in ciprofloxacin MIC relative to control
[9] = test system: Salmonella enterica subsp. enterica serovar Enteritidis; assay: Inhibition of AcrAB-TolC efflux pump in Salmonella enterica serovar enteritidis isolate CUH52 assessed as fold increase in ciprofloxacin MIC relative to control
[10] = test system: Salmonella enterica subsp. enterica serovar Enteritidis; assay: Inhibition of AcrAB-TolC efflux pump in Salmonella enterica serovar enteritidis isolate 104-cip assessed as fold increase in trimethoprim-sulfamethoxazole MIC relative to control
[11] = test system: Salmonella enterica subsp. enterica serovar Enteritidis; assay: Inhibition of AcrAB-TolC efflux pump in Salmonella enterica serovar enteritidis isolate 104-cip assessed as fold increase in ciprofloxacin MIC relative to control
[12] = test system: Salmonella enterica subsp. enterica serovar Enteritidis; assay: Inhibition of AcrAB-TolC efflux pump in Salmonella enterica serovar enteritidis isolate 5408 assessed as fold increase in tetracycline MIC relative to control
[13] = test system: Salmonella enterica subsp. enterica serovar Enteritidis; assay: Inhibition of AcrAB-TolC efflux pump in Salmonella enterica serovar enteritidis isolate 5408-cip assessed as fold increase in ampicillin MIC relative to control
[14] = test system: Salmonella enterica subsp. enterica serovar Enteritidis; assay: Inhibition of AcrAB-TolC efflux pump in Salmonella enterica serovar enteritidis isolate 58 assessed as fold increase in ciprofloxacin MIC relative to controlphenylalanine-arginine-beta-naphthylamide
[15] = test system: Salmonella enterica subsp. enterica serovar Enteritidis; assay: Inhibition of AcrAB-TolC efflux pump in Salmonella enterica serovar enteritidis isolate 104-cip assessed as fold increase in ampicillin MIC relative to control
[16] = test system: Salmonella enterica subsp. enterica serovar Enteritidis; assay: Inhibition of AcrAB-TolC efflux pump in Salmonella enterica serovar enteritidis isolate 51 assessed as fold increase in ciprofloxacin MIC relative to control
[17] = test system: Salmonella enterica subsp. enterica serovar Enteritidis; assay: Inhibition of AcrAB-TolC efflux pump in Salmonella enterica serovar enteritidis isolate 104 assessed as fold increase in tetracycline MIC relative to control
[18] = test system: Salmonella enterica subsp. enterica serovar Enteritidis; assay: Inhibition of AcrAB-TolC efflux pump in Salmonella enterica serovar enteritidis isolate 51 assessed as fold increase in nalidixic acid MIC relative to control
[19] = test system: Salmonella enterica subsp. enterica serovar Enteritidis; assay: Inhibition of AcrAB-TolC efflux pump in Salmonella enterica serovar enteritidis isolate 104 assessed as fold increase in nalidixic acid MIC relative to control
[20] = test system: Salmonella enterica subsp. enterica serovar Enteritidis; assay: Inhibition of AcrAB-TolC efflux pump in Salmonella enterica serovar enteritidis isolate 54 assessed as fold increase in nalidixic acid MIC relative to control
[21] = test system: Salmonella enterica subsp. enterica serovar Enteritidis; assay: Inhibition of AcrAB-TolC efflux pump in Salmonella enterica serovar enteritidis isolate 5408 assessed as fold increase in trimethoprim-sulfamethoxazole MIC relative to control
[22] = test system: Salmonella enterica subsp. enterica serovar Enteritidis; assay: Inhibition of AcrAB-TolC efflux pump in Salmonella enterica serovar enteritidis isolate 5408-cip assessed as fold increase in chloramphenicol MIC relative to control
[23] = test system: Salmonella enterica subsp. enterica serovar Enteritidis; assay: Inhibition of AcrAB-TolC efflux pump in Salmonella enterica serovar enteritidis isolate CUH52 assessed as fold increase in nalidixic acid MIC relative to control
[24] = test system: Salmonella enterica subsp. enterica serovar Enteritidis; assay: Inhibition of AcrAB-TolC efflux pump in Salmonella enterica serovar enteritidis isolate CUH60 assessed as fold increase in ciprofloxacin MIC relative to control
[25] = test system: Salmonella enterica subsp. enterica serovar Enteritidis; assay: Inhibition of AcrAB-TolC efflux pump in Salmonella enterica serovar enteritidis isolate 5408 assessed as fold increase in ampicillin MIC relative to control
[26] = test system: Salmonella enterica subsp. enterica serovar Enteritidis; assay: Inhibition of AcrAB-TolC efflux pump in Salmonella enterica serovar enteritidis isolate 104 assessed as fold increase in ampicillin MIC relative to control
[27] = test system: Salmonella enterica subsp. enterica serovar Enteritidis; assay: Inhibition of AcrAB-TolC efflux pump in Salmonella enterica serovar enteritidis isolate 5408 assessed as fold increase in ciprofloxacin MIC relative to control
[28] = test system: Salmonella enterica subsp. enterica serovar Enteritidis; assay: Inhibition of AcrAB-TolC efflux pump in ciprofloxacin-resistant Salmonella enterica serovar enteritidis isolate CUH48 assessed as fold increase in nalidixic acid MIC relative to control
[29] = test system: Salmonella enterica subsp. enterica serovar Enteritidis; assay: Inhibition of AcrAB-TolC efflux pump in Salmonella enterica serovar enteritidis isolate 104 assessed as fold increase in ciprofloxacin MIC relative to control
[30] = test system: Salmonella enterica subsp. enterica serovar Enteritidis; assay: Inhibition of AcrAB-TolC efflux pump in Salmonella enterica serovar enteritidis isolate 5408 assessed as fold increase in chloramphenicol MIC relative to control
[31] = test system: Salmonella enterica subsp. enterica serovar Enteritidis; assay: Inhibition of AcrAB-TolC efflux pump in Salmonella enterica serovar enteritidis isolate 4931 assessed as fold increase in ciprofloxacin MIC relative to control
[32] = test system: Salmonella enterica subsp. enterica serovar Enteritidis; assay: Inhibition of AcrAB-TolC efflux pump in Salmonella enterica serovar enteritidis isolate 5408-cip assessed as fold increase in ciprofloxacin MIC relative to control
[33] = test system: Salmonella enterica subsp. enterica serovar Enteritidis; assay: Inhibition of AcrAB-TolC efflux pump in Salmonella enterica serovar enteritidis isolate 5408-cip assessed as fold increase in nalidixic acid MIC relative to control
[34] = test system: Salmonella enterica subsp. enterica serovar Enteritidis; assay: Inhibition of AcrAB-TolC efflux pump in Salmonella enterica serovar enteritidis isolate 5408-cip assessed as fold increase in trimethoprim-sulfamethoxazole MIC relative to control
[35] = test system: Salmonella enterica subsp. enterica serovar Enteritidis; assay: Inhibition of AcrAB-TolC efflux pump in Salmonella enterica serovar enteritidis isolate 104-cip assessed as fold increase in nalidixic acid MIC relative to control
[36] = test system: Salmonella enterica subsp. enterica serovar Enteritidis; assay: Inhibition of AcrAB-TolC efflux pump in Salmonella enterica serovar enteritidis isolate 104 assessed as fold increase in chloramphenicol MIC relative to control
[37] = test system: Salmonella enterica subsp. enterica serovar Enteritidis; assay: Inhibition of AcrAB-TolC efflux pump in Salmonella enterica serovar enteritidis isolate CUH60 assessed as fold increase in nalidixic acid MIC relative to control
[38] = test system: Salmonella enterica subsp. enterica serovar Enteritidis; assay: Inhibition of AcrAB-TolC efflux pump in Salmonella enterica serovar enteritidis isolate 5408 assessed as fold increase in nalidixic acid MIC relative to control
[39] = test system: Salmonella enterica subsp. enterica serovar Enteritidis; assay: Inhibition of AcrAB-TolC efflux pump in Salmonella enterica serovar enteritidis isolate NCTC 13349 assessed as fold increase in ciprofloxacin MIC relative to control
[40] = test system: Salmonella enterica subsp. enterica serovar Enteritidis; assay: Inhibition of AcrAB-TolC efflux pump in Salmonella enterica serovar enteritidis isolate 104 assessed as fold increase in trimethoprim-sulfamethoxazole MIC relative to control
[41] = test system: Salmonella enteritidis; assay: Antimicrobial activity against acrB::aph-deficient ciprofloxacin-resistant Salmonella enterica serovar enteritidis isolate 5408-cip harboring gyrA D87Y, gyrB E466D, parE V461G mutant gene by Etest; assay type: functional, Salmonella enterica subsp. enterica serovar Enteritidis
Outline: (§1)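 Deletions (acrB, marA, soxS or ramA) were moved from SL1344 mutants into the isolates by P22 phage transduction. Transductants were selected on LB agar with 50 µg/ml kanamycin, and insertion of the kanamycin resistance gene was confirmed by PCR. MICs were then determined by Etest.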

[42] = test system: Salmonella enteritidis; assay: Antimicrobial activity against Salmonella enterica serovar enteritidis isolate 104 harboring gyrA D87Y mutant gene by Etest; assay type: functional, Salmonella enterica subsp. enterica serovar Enteritidis
[43] = test system: Salmonella enteritidis; assay: Antimicrobial activity against soxS::aph-deficient ciprofloxacin-resistant Salmonella enterica serovar enteritidis isolate 104-cip harboring gyrA D87Y,S83F mutant gene by Etest; assay type: functional, Salmonella enterica subsp. enterica serovar Enteritidis; outline: as §1
[44] = test system: Salmonella enteritidis; assay: Antimicrobial activity against marA::aph-deficient ciprofloxacin-resistant Salmonella enterica serovar enteritidis isolate 104-cip harboring gyrA D87Y,S83F mutant gene by Etest; assay type: functional, Salmonella enterica subsp. enterica serovar Enteritidis; outline: as §1
[45] = test system: Salmonella enteritidis; assay: Antimicrobial activity against ciprofloxacin-resistant Salmonella enterica serovar enteritidis isolate 5408-cip harboring gyrA D87Y, gyrB E466D, parE V461G mutant gene by Etest; assay type: functional, Salmonella enterica subsp. enterica serovar Enteritidis
[46] = test system: Salmonella enteritidis; assay: Antimicrobial activity against Salmonella enterica serovar enteritidis isolate 5408 harboring gyrA D87Y mutant gene by Etest; assay type: functional, Salmonella enterica subsp. enterica serovar Enteritidis
[47] = test system: Salmonella enteritidis; assay: Antimicrobial activity against Salmonella enterica serovar enteritidis isolate 104-cip harboring gyrA D87Y,S83F mutant gene by Etest; assay type: functional, Salmonella enterica subsp. enterica serovar Enteritidis
[48] = test system: Salmonella enteritidis; assay: Antimicrobial activity against ramA::aph-deficient ciprofloxacin-resistant Salmonella enterica serovar enteritidis isolate 5408-cip harboring gyrA D87Y, gyrB E466D, parE V461G mutant gene by Etest; assay type: functional, Salmonella enterica subsp. enterica serovar Enteritidis; outline: as §1
[49] = test system: Salmonella enteritidis; assay: Antimicrobial activity against acrB::aph-deficient ciprofloxacin-resistant Salmonella enterica serovar enteritidis isolate 104-cip harboring gyrA D87Y,S83F mutant gene by Etest; assay type: functional, Salmonella enterica subsp. enterica serovar Enteritidis; outline: as §1

Structure (SMILES): N=C(N)NCCC[C@H](NC(=O)[C@@H](N)Cc1ccccc1)C(=O)Nc1ccc2ccccc2c1 (H-Phe-Arg-βNA)
- Activity [1]: 0.094 µg/mL
- Activity [2]: 0.064 µg/mL
- Activity [3]: 0.38 µg/mL
- Activity [4]: 1 µg/mL
- Activity [5]: 16 µg/mL
- Activity [6]: 3 µg/mL
- Activity [7]: 24 µg/mL
- MIC [8]: 0.012 µg/mL
- Activity [9]: 0.008 µg/mL
- Activity [10]: 0.023 µg/mL
- Activity [11]: 2 µg/mL
- Activity [12]: 0.19 µg/mL
- Activity [13]: 2 µg/mL
- Activity [14]: 0.064 µg/mL
- Activity [15]: 1 µg/mL
- Activity [16]: 0.094 µg/mL
- Activity [17]: 0.19 µg/mL
- Activity [18]: 32 µg/mL
- Activity [19]: 24 µg/mL
- Activity [20]: 16 µg/mL
- Activity [21]: 0.023 µg/mL
- Activity [22]: 0.38 µg/mL
- Activity [23]: 0.75 µg/mL
- Activity [24]: 0.094 µg/mL
- Activity [25]: 1 µg/mL
- Activity [26]: 0.75 µg/mL
- Activity [27]: 0.094 µg/mL
- MIC [28]: 0.5 µg/mL (≈ 1.12 µM)
- Activity [29]: 0.094 µg/mL
- Activity [30]: 0.5 µg/mL
- Activity [31]: 0.064 µg/mL
- Activity [32]: 2 µg/mL
- Activity [33]: 16 µg/mL
- Activity [34]: 0.032 µg/mL
- Activity [35]: 256 µg/mL
- Activity [36]: 0.75 µg/mL
- Activity [37]: 32 µg/mL
- Activity [38]: 24 µg/mL
- Activity [39]: 0.008 µg/mL
- Activity [40]: 0.023 µg/mL

Structure (SMILES): CC1(C)S[C@@H]2[C@H](NC(=O)[C@H](N)c3ccccc3)C(=O)N2[C@H]1C(=O)O [AMPICILLIN]
- MIC [41]: 0.094 µg/mL (≈ 0.269 µM)
- MIC [42]: 1 µg/mL (≈ 2.86 µM)
- MIC [43]: 0.5 µg/mL (≈ 1.43 µM)
- MIC [44]: 1.5 µg/mL (≈ 4.29 µM)
- MIC [45]: 4 µg/mL (≈ 11.4 µM)
- MIC [46]: 1 µg/mL (≈ 2.86 µM)
- MIC [47]: 16 µg/mL (≈ 45.8 µM)
- MIC [48]: 1 µg/mL (≈ 2.86 µM)
- MIC [49]: 0.125 µg/mL (≈ 0.358 µM)

Structure (SMILES): O=C(N[C@H](CO)[C@H](O)c1ccc([N+](=O)[O-])cc1)C(Cl)Cl [CHLORAMPHENICOL]
- MIC [41]: 0.5 µg/mL (≈ 1.55 µM)
- MIC [42]: 2 µg/mL (≈ 6.19 µM)
- MIC [43]: 1.5 µg/mL (≈ 4.64 µM)
- MIC [44]: 3 µg/mL (≈ 9.28 µM)
- MIC [45]: 16 µg/mL (≈ 49.5 µM)
- MIC [46]: 3 µg/mL (≈ 9.28 µM)
- MIC [47]: 96 µg/mL (≈ 297 µM)
- MIC [48]: 3 µg/mL (≈ 9.28 µM)
- MIC [49]: 0.75 µg/mL (≈ 2.32 µM)
